# An excerpt weighted towards active compounds, which were near 2.4% of everything screened.
# Hck Nef HTS: blocks Nef-activated human Hck kinase | P08631 | Recombinant Hck-YEEI plus Nef, Z-Lyte FRET kinase assay | inhibition, % at 20 µM | actives 0.68% (n = 220,000);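 active means Hck-Nef kinase inhibition above about 50%, limit read from the data; inactive means inhibition below that limit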;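 further: 0% = DMSO with Hck plus Nef and 100% = Hck alone without Nef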
# zVAD death inh: blocks zVAD induced death of L929 cells. L929 zVAD necroptosis rescue, ATP luminescence, 24 h; with zVAD 60 µM. actives 0.38% (n = 220,000). viability rescue, % at 10 µM;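 active means activation, scaled between plate controls, above about 75%, limit read from the data; inactive means activation under that limit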;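 further: 0% = zVAD with DMSO and 100% = DMSO alone without zVAD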
# TNF necrop inh: TNF-alpha cell death inhibition in Jurkat FADD-/- cells; Jurkat FADD-/- TNF necroptosis rescue, ATP luminescence, 24 h; 0 = TNF only, 100 = no-TNF cells; activation (protection from cell death), % at 10 µM; actives 0.068% (n = 220,000); AID 463075;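 active means activation, meaning protection from cell death, of at least 50% relative to plate controls; inactive means activation below 50%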;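 further: necroptosis triggered by 40 ng/mL TNF-alpha added together with compound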
# Dynein cargo inh: blocks dynein driven cargo transport along microtubules | 3617.4 mouse cells, GR-EGFP nuclear translocation imaging; test concentration mostly 20 µM; stimulated with dexamethasone, 1 µM; active compounds read low | z-score, hits read low | actives 0.47% (n = 220,000);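 active means plate z-score of nuclear minus cytoplasmic receptor signal below a set negative limit, without overly bright fluorescence or cell loss, cut at about -3.5 in these data, passing the limit was not always enough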;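 further: z-score of nuclear minus cytoplasmic ring GR-EGFP intensity difference per well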
#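 Buffer or medium – tet-free medium with charcoal-stripped serum · Signal – automated 10x imaging of fixed Hoechst-stained cells · Also added – dexamethasone agonist, 1.0 µM final, for 30 min · Incubation – induction 48 h, compound 1 h, agonist 30 min · Read-out – GR-EGFP nuclear translocation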
# Mdm2 ligase inh: inhibitors of human Mdm2 E3 ubiquitin ligase. Q00987. cell-based MDM2 ubiquitination luciferase reporter, 2 h; 0 = plate control, 100 = twice control, blank-subtracted. signal enhancement, % at 5 µM. actives 0.11% (n = 210,000);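 active means signal enhancement of 30% or more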;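 further: luminescence tracks abundance of the self-degrading MDM2-luciferase fusion protein; higher signal means inhibition of MDM2 E3 ligase activity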
# Target sequence (Q00987 whole entry, looked up, the tested form may be a part): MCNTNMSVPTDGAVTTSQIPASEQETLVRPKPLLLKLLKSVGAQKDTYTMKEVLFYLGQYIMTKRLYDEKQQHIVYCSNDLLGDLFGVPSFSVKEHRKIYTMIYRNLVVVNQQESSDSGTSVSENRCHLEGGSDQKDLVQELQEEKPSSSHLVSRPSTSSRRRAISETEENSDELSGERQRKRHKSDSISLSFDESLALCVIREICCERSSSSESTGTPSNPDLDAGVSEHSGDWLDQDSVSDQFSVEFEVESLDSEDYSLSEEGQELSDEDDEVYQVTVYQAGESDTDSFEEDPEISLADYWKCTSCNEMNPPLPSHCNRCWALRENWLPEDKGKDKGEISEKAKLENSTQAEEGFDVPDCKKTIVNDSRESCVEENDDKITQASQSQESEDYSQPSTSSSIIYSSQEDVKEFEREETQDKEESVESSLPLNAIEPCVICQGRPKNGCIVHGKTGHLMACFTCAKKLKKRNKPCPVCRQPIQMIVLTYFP
#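 test system = mammalian cells stably expressing self-ubiquitinating, self-degrading MDM2 E3–luciferase fusion | quantity = 2000 cells/well | incubation = cell settling 4 h, compound treatment 2 h, both 37 °C | signal = luminescence with SteadyLite reagent, 15 min at room temperature | evaluation = % enhancement relative to plate controls after blank subtraction | benchmarks = plate controls and plate blanks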
# Autophagy HCS: modulators of autophagy. MEF GFP-LC3 puncta imaging; test concentration mostly 10 µM. calls only at 10 µM (by protocol). actives 0.98% (n = 190,000);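 active means percentage of spot-positive cells more than 3 SD above its plate mean, without a fluorescence outlier flag or 80% toxicity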;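 further: spot-positive cell cutoff set from DMSO-treated cells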
# Hck Nef conf: confirmation of Hck-Nef kinase inhibitors. actives 28% (n = 1,300). calls only at 10 µM. shares compounds with Hck Nef HTS. AID 463188. Recombinant Hck-YEEI:Nef, Z-Lyte FRET kinase assay;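 active means average inhibition of at least 50%, with Z-scores no higher than 3 in both the phospho-tyrosine peptide and fluorescence counterscreens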
# The depositor's hits bear a star; i = inactive; nt = no result given; + = active, no number.
SMILES,Hck Nef HTS,zVAD death inh,TNF necrop inh,Dynein cargo inh,Mdm2 ligase inh,Autophagy HCS,Hck Nef conf
O=C(O)Cc1sc(N/N=C\c2ccncc2)nc1-c1ccccc1,-8,-1,-1,2.4,-12,nt,nt
CCOCCCNCc1ccc(OCc2ccccc2C)c(OC)c1,1,0,4,-0.43,-6,i,nt
Cc1cc(C)c2c(c1)/C(=c1/sc3n(c1=O)CN(c1ccccc1)CN=3)C(=O)N2,54*,0,3,-0.33,-2,nt,i
COc1ccc(C2=CC3=C(Br)C(=O)C(C)(OC(=O)c4ccco4)C(=O)C3=CO2)cc1 (configuration not stated),92*,0,0,-0.42,6,nt,+
COc1ccc(-c2csc(NC(=O)C3CC(=O)N(c4ccc5c(c4)OCCO5)C3)n2)cc1 (configuration not stated),3,1,3,-0.74,-3,i,nt
COc1ccc(-c2nnn(CC(=O)N(Cc3ccc(F)cc3)C(C(=O)NC3CCCC3)c3ccc(F)cc3)n2)cc1 (configuration not stated),0,0,-1,-0.42,nt,i,nt
COc1ccc(C(=O)OCC(=O)c2ccc(C3CCCCC3)cc2)cc1,0,0,-12,-0.35,0,i,nt
Cc1c(C(=O)Nc2cc(S(=O)(=O)N3CCOCC3)ccc2N2CCN(C)CC2)oc2ccccc12,15,3,-4,0.41,-8,nt,nt
COC(=O)C1=C(C)N(Cc2ccco2)C(=O)/C1=C\c1ccc(N(C)C)cc1,2,1,3,1.3,5,i,nt
COc1ccc(NC(=O)c2cc3c(=O)n(C)c4ccccc4c3n2C)cc1Cl,61*,1,3,-0.73,0,nt,i
S=c1[nH]nc(-c2ccco2)n1/N=C/c1c(Cl)cccc1Cl,61*,0,2,-1.3,nt,nt,i
CC1(C)OC(=O)N(CCC(=O)Nc2cccc(F)c2)C1(C)O (configuration not stated),1,0,2,-0.67,-7,i,nt
Cc1cc(C)nc(N/N=C/c2cn[nH]c2-c2ccc(F)cc2)n1,26,0,4,-0.65,-4,nt,nt
COc1ccc(C=C2C(=O)c3ccccc3C2=O)cc1O,105*,2,-5,-0.56,-10,i,i
Nc1nn2cc(-c3ccc(Br)cc3)nc2c2ccccc12,64*,1,-14,0.16,-10,nt,i
COc1ccccc1NS(=O)(=O)c1cc(C(=O)N2CC(C)CC(C)C2)ccc1C (configuration not stated),2,0,-4,-0.23,-14,i,nt
COc1ccc2nc(SC)cc(C)c2c1,18,0,2,-0.68,-6,nt,nt
COc1ccc(/C=C2/SC(=S)N(c3ccc(S(=O)(=O)Nc4nccs4)cc3)C2=O)cc1,59*,1,-1,-0.15,-13,nt,nt
COc1ccccc1/C=C/C=N/NC(=O)c1cc(-c2ccco2)[nH]n1,59*,5,-1,0.57,-9,nt,i
CCCCC[C@H](O)/C=C/[C@H]1C=CC(=O)[C@@H]1C/C=C\CCCC(=O)O,57*,3,-11,-1.9,nt,i,nt
COc1cc(/C=C/c2ccc3cccc(OC)c3n2)c(O)c([N+](=O)[O-])c1,69*,6,-2,-0.84,-6,i,+
CCOC(=O)N1CCC(N(CCOC)C(=O)Nc2ccc(Cl)c(Cl)c2)CC1,-2,15,6,-0.54,-19,+,nt
Cc1cccc(COc2ccc(/C=N/NC(=O)c3nnn(-c4nonc4N)c3COc3ccc(F)cc3)cc2)c1,26,0,2,-0.2,nt,nt,nt
C/C(=N\NC(=O)c1cc(C(C)(C)C)[nH]n1)C12CC3CC(CC(C3)C1)C2,16,74,2,1.7,-9,+,nt
CCOc1ccc(-n2cc(C(=O)Nc3cccc(OC)c3)c3cc(OC)c(OC)cc3c2=O)cc1,0,0,-2,1.2,nt,i,nt
SMILES,Hck Nef HTS,zVAD death inh,TNF necrop inh,Dynein cargo inh,Mdm2 ligase inh,Autophagy HCS,Hck Nef conf
CCCCCCc1cc2cc(C(=O)NCc3ccccc3)c(=N)oc2cc1O,11,-1,-1,-1.1,5,i,nt
Cc1c2c(n3c(nc4ccccc43)c1C#N)N(CCCN(C)C)CC2,54*,40,2,1.2,-2,i,i
CC(=O)C1=C(C)NC(SCC(=O)c2ccccc2)=C(C#N)C1c1ccco1 (configuration not stated),10,3,0,1.3,-19,i,nt
CCCc1c(C)c(C#N)c2nc3ccccc3n2c1NCCCN1CCOCC1,16,0,0,-0.24,-4,i,nt
COC(=O)c1sc(-c2ccc(C(C)(C)C)cc2)cc1NC(=O)c1ccccc1C(=O)O,82*,0,0,0.26,-1,nt,+
CCn1cc(C(=O)NCc2ccccc2Cl)cn1,5,nt,0,-1.5,2,i,nt
Cn1cccc1/C=C(/C#N)c1ccc(F)cc1,6,1,0,2.3,-23,i,nt
COc1cccc(NC(=O)Cn2c(=O)n(-c3cc(OC)c(OC)c(OC)c3)c(=O)c3ccccc32)c1,124*,2,0,-0.47,-9,i,i
Cc1nn(-c2ccccc2)c(Cl)c1/C=N/NC(N)=O,12,-1,-4,1.1,-4,nt,nt
O=C(N/N=C/c1ccc([N+](=O)[O-])o1)c1cc(-c2ccc(-c3ccccc3)cc2)nc2ccccc12,198*,-1,-8,1.8,nt,i,i
O=C(N=Nc1ccc(NOC(=O)c2ccccc2Br)cc1)c1ccccc1O,68*,-1,-11,-0.52,-44,i,i
Oc1[nH]c2c(Cl)cc(Cl)cc2c1N=NC(=S)NCC1CCCO1 (configuration not stated),-1,3,4,0.63,-13,i,nt
COCCCn1c(=NC(C)=O)c(C#N)cc2c(=O)n3cccc(C)c3nc21,39,-2,-2,-0.28,-5,nt,nt
Cc1cc(N/N=C/c2ccc([N+](=O)[O-])o2)nc2ccccc12,20,63,5,-0.53,-3,+,nt
Oc1cccc2ccc(/C=C/c3cccs3)nc12,-19,-2,-6,1.8,-6,+,nt
NC(=S)N/N=C/c1coc2ccc(Br)cc2c1=O,73*,0,0,-0.36,-10,nt,+
Cc1nccc(-c2sc(-c3cccs3)nc2C)n1,86*,0,-1,0.037,1,nt,i
CCCCN1C(=O)/C(=C/C=C2/CC(C)(C)CN2C)SC1=S,8,1,5,0.64,-14,+,nt
